Drawing on ChEMBL document CHEMBL1133510, “Synthesis and evaluation of novel steroidal oxime inhibitors of P450 17 (17 alpha-hydroxylase/C17-20-lyase) and 5 alpha-reductase types 1 and 2” (J Med Chem, 2000), this text covers IC50 and inhibition for two molecules.

In data set [1] the target is T1, Steroid 17-alpha-hydroxylase/17,20 lyase (Rattus norvegicus, UniProt P11715).
T1 sequence (P11715 whole entry): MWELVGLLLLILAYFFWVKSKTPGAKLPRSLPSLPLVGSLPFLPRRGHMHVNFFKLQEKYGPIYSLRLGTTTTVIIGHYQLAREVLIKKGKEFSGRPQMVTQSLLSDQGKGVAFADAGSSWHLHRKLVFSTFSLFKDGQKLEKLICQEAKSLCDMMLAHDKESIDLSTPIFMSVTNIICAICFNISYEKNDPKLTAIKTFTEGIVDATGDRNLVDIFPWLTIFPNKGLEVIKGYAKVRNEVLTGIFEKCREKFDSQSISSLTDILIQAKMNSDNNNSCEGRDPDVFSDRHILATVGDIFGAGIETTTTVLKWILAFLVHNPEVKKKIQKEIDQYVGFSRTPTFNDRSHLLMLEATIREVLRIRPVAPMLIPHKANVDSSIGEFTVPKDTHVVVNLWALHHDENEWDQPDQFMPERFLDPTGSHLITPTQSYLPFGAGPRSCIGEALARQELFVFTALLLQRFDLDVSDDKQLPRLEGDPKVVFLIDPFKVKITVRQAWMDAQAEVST
The data set can be described thus: Evaluated for the inhibitory activity towards Cytochrome P450 17 rat enzyme using testicular microsome at 25 uM of substrate (progesterone). More on the design: species or system Testis. A digest of the protocol: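 Testicular microsomes (human for human enzyme, rat for rat enzyme) incubated with progesterone substrate at 25 µM; product measured by RP-HPLC with UV detection. IC50 = concentration giving 50% inhibition, mean of at least two experiments.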

Data set [2] addresses T2, P450 scc (cholesterol side-chain cleavage enzyme, mitochondrial) (Bos taurus, UniProt P00189).
T2 sequence (P00189 whole entry): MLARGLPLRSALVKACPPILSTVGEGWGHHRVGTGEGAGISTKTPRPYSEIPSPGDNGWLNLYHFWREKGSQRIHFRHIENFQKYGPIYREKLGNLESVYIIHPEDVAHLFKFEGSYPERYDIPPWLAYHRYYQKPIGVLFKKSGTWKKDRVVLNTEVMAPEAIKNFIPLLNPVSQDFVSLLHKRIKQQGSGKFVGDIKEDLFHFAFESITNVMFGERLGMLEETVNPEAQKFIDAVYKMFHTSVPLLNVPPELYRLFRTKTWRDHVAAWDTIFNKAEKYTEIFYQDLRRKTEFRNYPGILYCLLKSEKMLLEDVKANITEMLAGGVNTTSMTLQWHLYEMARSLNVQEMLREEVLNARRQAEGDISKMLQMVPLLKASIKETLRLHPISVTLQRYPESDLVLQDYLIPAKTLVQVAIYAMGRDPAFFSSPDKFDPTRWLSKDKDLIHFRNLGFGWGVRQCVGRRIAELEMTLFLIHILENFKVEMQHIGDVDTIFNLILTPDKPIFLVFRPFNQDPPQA
The data set can be described thus: Inhibition of P450 scc at 25 uM. The note with it: cattle. A digest of the protocol: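 Bovine adrenal P450 scc preparation; inhibitor tested at 25 µM.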

In data set [3] the target is T3, Steroid 17-alpha-hydroxylase/17,20 lyase (Homo sapiens, UniProt P05093).
T3 sequence (P05093 whole entry): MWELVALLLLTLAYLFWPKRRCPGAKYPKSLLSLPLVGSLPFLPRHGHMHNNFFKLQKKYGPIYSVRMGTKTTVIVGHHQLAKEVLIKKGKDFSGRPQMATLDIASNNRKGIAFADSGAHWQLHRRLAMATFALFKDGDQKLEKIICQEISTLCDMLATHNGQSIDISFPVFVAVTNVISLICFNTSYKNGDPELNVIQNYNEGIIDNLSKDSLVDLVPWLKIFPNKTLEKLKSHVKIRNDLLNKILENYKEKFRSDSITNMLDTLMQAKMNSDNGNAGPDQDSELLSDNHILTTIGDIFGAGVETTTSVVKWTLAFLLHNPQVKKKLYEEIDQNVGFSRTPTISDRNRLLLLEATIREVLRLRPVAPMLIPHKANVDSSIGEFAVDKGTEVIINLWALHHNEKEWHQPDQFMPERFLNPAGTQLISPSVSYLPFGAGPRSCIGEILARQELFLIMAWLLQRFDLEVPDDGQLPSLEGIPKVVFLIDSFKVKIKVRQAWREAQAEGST
The data set can be described thus: Evaluated for the inhibitory activity towards Cytochrome P450 17 human enzyme using testicular microsome at 25 uM of substrate (progesterone). On the set-up: species or system Testis.

Data set [4] addresses T4, 3-oxo-5-alpha-steroid 4-dehydrogenase 2 (Homo sapiens, UniProt P31213).
T4 sequence (P31213 whole entry): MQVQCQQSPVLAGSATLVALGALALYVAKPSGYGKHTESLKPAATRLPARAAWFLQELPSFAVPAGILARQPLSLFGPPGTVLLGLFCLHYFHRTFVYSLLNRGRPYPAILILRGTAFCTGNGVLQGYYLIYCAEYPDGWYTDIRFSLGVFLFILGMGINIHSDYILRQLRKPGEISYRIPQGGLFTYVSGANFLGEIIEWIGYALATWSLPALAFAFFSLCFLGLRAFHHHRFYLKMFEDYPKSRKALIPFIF
Put plainly: Inhibition of steroid 5-alpha-reductase type 2 from human BPH tissue at 210 nM testosterone; No inhibition. A digest of the protocol: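 Enzyme from prostate homogenate of BPH patients, assayed at pH 5.5 with radiolabeled testosterone at 210 nM; product separated by HPLC. IC50 taken as inhibitor concentration giving 50% inhibition; mean of at least two experiments.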

The target of data set [5] is T5, 3-oxo-5-alpha-steroid 4-dehydrogenase 1 (Homo sapiens, UniProt P18405).
T5 sequence (P18405 whole entry): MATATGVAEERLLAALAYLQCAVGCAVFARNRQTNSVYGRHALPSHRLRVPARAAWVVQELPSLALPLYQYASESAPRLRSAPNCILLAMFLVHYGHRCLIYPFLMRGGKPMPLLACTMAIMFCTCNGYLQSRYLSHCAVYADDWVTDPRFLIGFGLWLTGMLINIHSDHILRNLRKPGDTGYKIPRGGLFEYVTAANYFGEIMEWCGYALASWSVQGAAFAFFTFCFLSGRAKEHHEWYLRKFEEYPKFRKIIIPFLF
The data set can be described thus: Evaluated for the inhibitory activity against human steroid 5-alpha-reductase type I in human DU-145 cell assay at 5 nM of androstenedione. The format is cell-based. A digest of the protocol:
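Whole human DU-145 cells as source of type 1 enzyme, incubated with radiolabeled androstenedione at 5 nM; HPLC separation of product. IC50 = inhibitor concentration giving 50% inhibition; mean of at least two experiments.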

Regarding `CC12CCC(O)CC1=CCC1C2CCC2(C)C(C/C=N/O)CCC12` (configuration not stated), the IC50 (commonly the concentration at which inhibition is half-maximal) in data set [1] is 2760 nM; in data set [3], 270 nM. For the same molecule, the inhibition (in general, how much of the control response was suppressed) at 25 µM in data set [2] worked out at 74%.
For `C/C(=N/O)C1=CC=C2C3CCC4=CC(=O)CCC4(C)C3CCC12C` (configuration not stated), the IC50 was greater than 125000 nM in data set [1], 200 nM in data set [3], “Not Active” in data set [4] and greater than 10000 nM in data set [5].
